Experimental findings from the array DNA melting data of Ke et al. (doi:10.1101/2024.01.08.574731) are described below.

Data set [1] in a line: folding enthalpy; higher = less favourable; fluorescence melt of hairpins on a sequencing array, two-state fit. The settings on record: sodium 0.088 M. Summed up:
(§1)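 To match UV melts, fitted temperatures were raised by 9.35 °C. These fits were bootstrapped two-state models that gave melting temperature and folding enthalpy, combined by inverse variance over four replicates. The input was normalised Cy3 fluorescence of library hairpins with annealed Cy3 and quencher oligos on a sequenced MiSeq flow cell, imaged in 50 mM Na-HEPES pH 8.0, 25 mM NaCl in 2.5 °C steps up to 60 °C.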

Data set [2] is described as follows: melting temperature; fluorescence melt of hairpins on a sequencing array, two-state fit, raised by 9.35 °C to match UV melts. The settings on record: sodium 0.088 M. A digest of the protocol:
as §1

Take CTCTCGAAAGAGAG (((((....))))): in data set [1], the folding enthalpy is -21.5 kcal/mol. In addition, the Tm in data set [2] came out at 53.3 °C.

With GTGATAGAAATATCAC ((((((....)))))), the folding enthalpy in data set [1] was -32.9 kcal/mol. Moreover, the Tm in data set [2] came out at 46.5 °C.

Take GATGTGGGAAACCATGTC ((..(((....)))..)): the folding enthalpy in data set [1] is -32.6 kcal/mol. Further, the Tm in data set [2] turned out to be 34.9 °C.

Regarding GATAGCGAAAGCTTGATC ((((((....)))..))), the folding enthalpy in data set [1] was -8.2 kcal/mol. Further, the Tm in data set [2] was 25.1 °C.

GGTTGGGGAAACTCAGCC ((.((.(....).)).)): in data set [1], the folding enthalpy is -30.7 kcal/mol. The Tm in data set [2] turned out to be 36.1 °C.

Consider GCGTGCTGACGC ((((....)))), for which, in data set [1], the folding enthalpy was -18.1 kcal/mol. The Tm in data set [2] stood at 58.2 °C.

Take GGAAATCGAAAGATTCC (((.(((....)))))): in data set [1], the folding enthalpy was -20.9 kcal/mol. Also, the Tm in data set [2] stood at 40.4 °C.

With GAGACAGGAAACTGTCTC (((((((....))))))), the folding enthalpy in data set [1] was -49.7 kcal/mol. Also, in data set [2], the Tm was found to be 60.1 °C.

As for GAGAGCGAAAGCTGTCTC ((((((....)))..))), the folding enthalpy in data set [1] is -20.3 kcal/mol. In data set [2], the Tm was 51.1 °C.

Regarding GATCGTCAGGACGATC ((((((....)))))), the folding enthalpy in data set [1] was -45.6 kcal/mol. Also, the Tm in data set [2] was 58.3 °C.

Regarding GATTTCGGAAACGAAATC (((((((....))))))), the folding enthalpy in data set [1] is -41.2 kcal/mol. Further, the Tm in data set [2] was found to be 58.1 °C.

GCCTTACGAAAGTAGGGC (((.(((....))).))): in data set [1], the folding enthalpy is -37.1 kcal/mol. Besides, the Tm in data set [2] was determined as 57.3 °C.

Turning to GCCTCGGGAAACTGAGGC (((((.(....).))))), the folding enthalpy in data set [1] is -37.1 kcal/mol. For the same sequence, the Tm in data set [2] is 59.4 °C.

As for GACACGGGAAACCGTGCC (.(((((....))))).), the folding enthalpy in data set [1] is -13.8 kcal/mol. Also, in data set [2], the Tm stood at 48.4 °C.

GGTTACGAAAGTATTACC ((((((....)))..))): in data set [1], the folding enthalpy is -15.2 kcal/mol. In addition, the Tm in data set [2] stood at 29.6 °C.

With GCACACGAAAGTGGTGC ((((((....))).))), the folding enthalpy in data set [1] was -33 kcal/mol. The Tm in data set [2] is 59.6 °C.

Regarding TTAACGAAAGTTAA (((((....))))), in data set [1], the folding enthalpy is -14 kcal/mol. Also, the Tm in data set [2] is 41.1 °C.

In the case of GATCTGCGACCAGATC ((((((....)))))), the folding enthalpy in data set [1] was -35 kcal/mol. Further, the Tm in data set [2] was determined as 46.6 °C.

As to GCGACGAATCGC ((((....)))), the folding enthalpy in data set [1] was -13.1 kcal/mol. For the same sequence, the Tm in data set [2] was 49.6 °C.

On to GCGCACGAAAGTGTCCGC ((((((....)))..))), for which, in data set [1], the folding enthalpy was -18.6 kcal/mol. Moreover, in data set [2], the Tm stood at 48 °C.

Turning to GATTGCGAAAGCATAATC ((((((....)))..))), the folding enthalpy in data set [1] was -12.8 kcal/mol. Moreover, in data set [2], the Tm came out at 33.1 °C.

For the sequence GTCCACGAAAGTGTGAC ((((((....))).))), the folding enthalpy in data set [1] was -22.4 kcal/mol. The Tm in data set [2] was 50.4 °C.

On to GCTTAGCGAAAGCCTAGC (((..((....))..))), for which the folding enthalpy in data set [1] was -15.6 kcal/mol. Also, in data set [2], the Tm turned out to be 37.8 °C.

With GTAATCGGAAACGATTAC (((((((....))))))), the folding enthalpy in data set [1] was -42.4 kcal/mol. For the same sequence, in data set [2], the Tm was determined as 56.4 °C.

GTGTGCCGAAAGGCCAC (((.(((....)))))): the folding enthalpy in data set [1] is -20.6 kcal/mol. The Tm in data set [2] amounted to 63.8 °C.

As for GCGTTTGGAAACAGATGC ((.(.((....)).).)), the folding enthalpy in data set [1] was -17.6 kcal/mol. Moreover, in data set [2], the Tm amounted to 30.1 °C.

Consider GGTCTTGGAAACAAGGTC (..((((....))))..), for which the folding enthalpy in data set [1] was -12 kcal/mol. In data set [2], the Tm was 30.4 °C.

Turning to GCCCTGCGAAAGCGGCGC ((.(.((....)).).)), the folding enthalpy in data set [1] was -15 kcal/mol. In addition, the Tm in data set [2] worked out at 62 °C.

Turning to GTGTTCGAAAGAATCAC ((((((....))).))), the folding enthalpy in data set [1] is -28.2 kcal/mol. For the same sequence, the Tm in data set [2] worked out at 41.5 °C.

Take GATCGTGTGGACGATC ((((((....)))))): in data set [1], the folding enthalpy was -38 kcal/mol. In addition, in data set [2], the Tm turned out to be 55.7 °C.

As for GCGCAGCGAAAGCATCGC (((..((....))..))), in data set [1], the folding enthalpy is -9.43 kcal/mol. Besides, in data set [2], the Tm was 47.4 °C.

For the sequence GTATGGGGAAACCCATGC (.(((((....))))).), the folding enthalpy in data set [1] was -20.9 kcal/mol. Also, the Tm in data set [2] is 49 °C.

With GAAGTAGGAAACTGCTTC ((((.((....)).)))), the folding enthalpy in data set [1] was -34.4 kcal/mol. In data set [2], the Tm came out at 43.3 °C.

For GATCCATCTGTGGATC ((((((....)))))), the folding enthalpy in data set [1] is -36.4 kcal/mol. Also, the Tm in data set [2] amounted to 54.3 °C.

Take GCGGTAGGAAACTGCTGC ((.(.((....)).).)): the folding enthalpy in data set [1] is -27.5 kcal/mol. In data set [2], the Tm is 45.5 °C.

Consider GACCGTGGAAACACGACC (..((((....))))..), for which, in data set [1], the folding enthalpy is -10.8 kcal/mol. Besides, the Tm in data set [2] was 28 °C.

Regarding GTCGTCTCGAAAGAGGAC (((..(((....)))))), the folding enthalpy in data set [1] was -21.6 kcal/mol. The Tm in data set [2] turned out to be 39 °C.
